Test results taken from ChEMBL document CHEMBL1938297, “Synthesis, radiofluorination and pharmacological evaluation of a fluoromethyl spirocyclic PET tracer for central σ1 receptors and comparison with fluoroalkyl homologs” (Bioorg Med Chem, 2012).

How the values were obtained:
[1] = Biodistribution in CD1 mouse urine at 300 kBq, iv after 5 mins by gamma counting; type: ADME, organism-based; details: in vivo
Procedure, shortened: (§1)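 Female CD-1 mice received 300 kBq of the radiotracer i.v.; 3–6 animals per time point were anaesthetised at 5, 30, 60 or 120 min p.i. Blood and urine were collected, animals were killed by cervical dislocation, and organs were dissected and weighed. Activity was counted in a calibrated gamma counter and expressed as % injected dose per g wet tissue, mean with SD.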

Brain [2] = assay: Biodistribution in CD1 mouse brain at 300 kBq, iv after 120 mins by gamma counting; type: ADME, organism-based; details: in vivo, 2 h
Procedure, shortened: (§2)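 Female CD-1 mice received [18F]1 (300 kBq) i.v.; 3–6 animals per time point anesthetized at 5, 30, 60 or 120 min p.i., blood and urine collected, animals euthanized by cervical dislocation, organs dissected and weighed. Radioactivity counted in a calibrated gamma counter; % ID/g = tissue counts / initial dose counts / tissue weight; means with SD.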

Mus musculus [3] = assay: Biodistribution in CD1 mouse thymus at 300 kBq, iv after 5 mins by gamma counting; type: ADME, organism-based; details: in vivo
Procedure, shortened: (§3)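 Female CD-1 mice received the 18F tracer iv at 300 kBq in 0.9% NaCl containing 5% ethanol; 3–6 animals per time point (5, 30, 60, 120 min p.i.). Animals anaesthetized, blood and urine collected, killed by cervical luxation, organs dissected and weighed, counted in calibrated gamma counter. %ID/g = tissue counts / initial dose counts / tissue weight; mean with SD.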

Mus musculus [4] = assay: Biodistribution in CD1 mouse lateral periaqueductal gray in brain saggital section at 24 MBq, iv at 45 mins by autoradiography; type: ADME, organism-based; details: in vivo, 0.75 h
Procedure, shortened: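 Ex vivo autoradiography: female CD-1 mouse given 18F tracer iv (24 MBq), killed 45 min p.i.; brain hemispheres frozen in isopentane (−35 °C), 12 µm sagittal cryostat sections thaw-mounted, air-dried and exposed to 18F-sensitive phosphor screens. Regional uptake compared with anterior olfactory bulb as nontarget region (target-to-nontarget ratio).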

Mus musculus [5] = assay: Biodistribution in CD1 mouse fat at 300 kBq, iv after 5 mins by gamma counting; type: ADME, organism-based, Adipose tissue; details: in vivo; procedure, shortened: as §2
[6] = Octanol-phosphate buffer partition coefficient, log D of the compound at pH 7.2 by shake-flask method; type: physicochemical
Procedure, shortened: (§4)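 Shake-flask distribution of the radioligand between n-octanol and aqueous buffer at pH 7.2, either phosphate buffer or phosphate-saline; n = 3.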

Stomach [7] = assay: Biodistribution in CD1 mouse stomach at 300 kBq, iv after 120 mins by gamma counting; type: ADME, organism-based; details: in vivo, 2 h; procedure, shortened: as §3
Mus musculus [8] = assay: Biodistribution in CD1 mouse eye at 300 kBq, iv after 60 mins by gamma counting; type: ADME, organism-based; details: in vivo, 1 h; procedure, shortened: as §2
Femur [9] = assay: Biodistribution in CD1 mouse femur at 300 kBq, iv after 120 mins by gamma counting; type: ADME, organism-based; details: in vivo, 2 h; procedure, shortened: as §2
Kidney [10] = assay: Biodistribution in CD1 mouse kidney at 300 kBq, iv after 60 mins by gamma counting; type: ADME, organism-based; details: in vivo, 1 h; procedure, shortened: as §3
Heart = assay: Biodistribution in CD1 mouse heart at 300 kBq, iv after 5 mins by gamma counting; type: ADME, organism-based; details: in vivo; procedure, shortened: as §3
Pancreas = assay: Biodistribution in CD1 mouse pancreas at 300 kBq, iv after 30 mins by gamma counting; type: ADME, organism-based; details: in vivo, 0.5 h; procedure, shortened: as §3
[11] = Biodistribution in CD1 mouse intestinal content at 300 kBq, iv after 5 mins by gamma counting; type: ADME, organism-based, Intestine; details: in vivo; procedure, shortened: as §3
Urinary bladder = assay: Biodistribution in CD1 mouse bladder at 300 kBq, iv after 60 mins by gamma counting; type: ADME, organism-based; details: in vivo, 1 h; procedure, shortened: as §2
Liver = assay: Biodistribution in CD1 mouse liver at 300 kBq, iv after 30 mins by gamma counting; type: ADME, organism-based; details: in vivo, 0.5 h; procedure, shortened: as §3
[12] = Ratio of biodistribution in anterior olfactory bulb to facial nucleus in brain saggital section of CD1 mouse at 24 MBq, iv after 45 mins; type: ADME, organism-based; details: in vivo, 0.75 h
Procedure, shortened: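 Female CD-1 mouse given 24 MBq radiotracer i.v. and killed at 45 min. The brain hemispheres were frozen in isopentane (−35 °C), cut into 12 µm sagittal cryosections and exposed to 18F-sensitive phosphor screens. Regional uptake was expressed as a target-to-nontarget ratio, with the anterior olfactory bulb as the nontarget reference.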

Kidney [13] = assay: Biodistribution in CD1 mouse kidney at 300 kBq, iv after 120 mins by gamma counting; type: ADME, organism-based; details: in vivo, 2 h; procedure, shortened: as §3
Mus musculus [14] = assay: Biodistribution in CD1 mouse adrenals at 300 kBq, iv after 30 mins by gamma counting; type: ADME, organism-based, Adrenal gland; details: in vivo, 0.5 h; procedure, shortened: as §2
Mus musculus [15] = assay: Biodistribution in CD1 mouse eye at 300 kBq, iv after 5 mins by gamma counting; type: ADME, organism-based; details: in vivo; procedure, shortened: as §2
Mus musculus [16] = assay: Biodistribution in CD1 mouse dorsolateral periaqueductal gray in brain saggital section at 24 MBq, iv at 45 mins by autoradiography; type: ADME, organism-based; details: in vivo, 0.75 h
Procedure, shortened: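 Female CD-1 mouse given [18F]1 (24 MBq) i.v. and sacrificed at 45 min. Brain hemispheres frozen in isopentane (−35 °C), cut into 12 µm sagittal cryosections, thaw-mounted, air-dried and exposed to 18F-sensitive storage phosphor screens. Anterior olfactory bulb served as nontarget region for target-to-nontarget ratios.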

[17] = n-Octanol-phosphate-saline solution partition coefficient, log D of the compound at pH 7.2 by shake-flask method; type: physicochemical; procedure, shortened: as §4
Stomach [18] = assay: Biodistribution in CD1 mouse stomach at 300 kBq, iv after 5 mins by gamma counting; type: ADME, organism-based; details: in vivo; procedure, shortened: as §3
Muscle tissue = assay: Biodistribution in CD1 mouse muscle at 300 kBq, iv after 120 mins by gamma counting; type: ADME, organism-based; details: in vivo, 2 h; procedure, shortened: as §3
Cerebellum [19] = assay: Biodistribution in CD1 mouse cerebellum at 300 kBq, iv after 60 mins by gamma counting; type: ADME, organism-based; details: in vivo, 1 h; procedure, shortened: as §2
Cerebellum [20] = assay: Biodistribution in CD1 mouse cerebellum at 300 kBq, iv after 30 mins by gamma counting; type: ADME, organism-based; details: in vivo, 0.5 h; procedure, shortened: as §2
Spleen = assay: Biodistribution in CD1 mouse spleen at 300 kBq, iv after 30 mins by gamma counting; type: ADME, organism-based; details: in vivo, 0.5 h; procedure, shortened: as §3
[21] = Biodistribution in CD1 mouse urine at 300 kBq, iv after 30 mins by gamma counting; type: ADME, organism-based; details: in vivo, 0.5 h; procedure, shortened: as §1
Femur [22] = assay: Biodistribution in CD1 mouse femur at 300 kBq, iv after 30 mins by gamma counting; type: ADME, organism-based; details: in vivo, 0.5 h; procedure, shortened: as §2
Brain [23] = assay: Biodistribution in CD1 mouse brain at 300 kBq, iv after 5 mins by gamma counting; type: ADME, organism-based; details: in vivo; procedure, shortened: as §2
Cerebellum [24] = assay: Biodistribution in CD1 mouse cerebellum at 300 kBq, iv after 5 mins by gamma counting; type: ADME, organism-based; details: in vivo; procedure, shortened: as §2
Blood = assay: Biodistribution in CD1 mouse blood at 300 kBq, iv after 120 mins by gamma counting; type: ADME, organism-based; details: in vivo, 2 h; procedure, shortened: as §2
[25] = Biodistribution in CD1 mouse intestinal content at 300 kBq, iv after 60 mins by gamma counting; type: ADME, organism-based, Intestine; details: in vivo, 1 h; procedure, shortened: as §3
Mus musculus [26] = assay: Biodistribution in CD1 mouse fat at 300 kBq, iv after 120 mins by gamma counting; type: ADME, organism-based, Adipose tissue; details: in vivo, 2 h; procedure, shortened: as §2
Mus musculus [27] = assay: Biodistribution in CD1 mouse adrenals at 300 kBq, iv after 120 mins by gamma counting; type: ADME, organism-based, Adrenal gland; details: in vivo, 2 h; procedure, shortened: as §2

[18F]CC1OC2(CCN(Cc3ccccc3)CC2)c2ccccc21 (centres undefined)
Drug uptake [1]: 3.99 % ID/g | Drug uptake (Brain [2]): 2.7 % ID/g | Drug uptake (Mus musculus [3]): 3.61 % ID/g | Drug uptake (Mus musculus [4]): Active | Drug uptake (Mus musculus [5]): 1.12 % ID/g | logD [6]: 2.45 | Drug uptake (Stomach [7]): 1.9 % ID/g | Drug uptake (Mus musculus [8]): 0.87 % ID/g | Drug uptake (Femur [9]): 1.92 % ID/g | Drug uptake (Kidney [10]): 6.03 % ID/g | Drug uptake (Heart): 7.33 % ID/g | Drug uptake (Pancreas): 16.03 % ID/g | Drug uptake [11]: 0.39 % ID/g | Drug uptake (Urinary bladder): 1.42 % ID/g | Drug uptake (Liver): 6.68 % ID/g | Ratio [12]: 1.34 | Drug uptake (Kidney [13]): 5.6 % ID/g | Drug uptake (Mus musculus [14]): 13.39 % ID/g | Drug uptake (Mus musculus [15]): 1.89 % ID/g | Drug uptake (Mus musculus [16]): Active | logD [17]: 2.39 | Drug uptake (Stomach [18]): 2.62 % ID/g | Drug uptake (Muscle tissue): 1.16 % ID/g | Drug uptake (Cerebellum [19]): 4.27 % ID/g | Drug uptake (Cerebellum [20]): 6.27 % ID/g | Drug uptake (Spleen): 8.85 % ID/g | Drug uptake [21]: 46.35 % ID/g | Drug uptake (Femur [22]): 4.34 % ID/g | Drug uptake (Brain [23]): 7.15 % ID/g | Drug uptake (Cerebellum [24]): 8.2 % ID/g | Drug uptake (Blood): 0.15 % ID/g | Drug uptake [25]: 0.32 % ID/g | Drug uptake (Mus musculus [26]): 2.08 % ID/g | Drug uptake (Mus musculus [27]): 6.6 % ID/g
